According to ChEMBL document CHEMBL1128183, “Hypoxia-selective agents derived from 2-quinoxalinecarbonitrile 1,4-di-N-oxides. 2” (1995):

What was measured:
[1] = Hypoxia cytotoxicity ratio (HCR), calculated by dividing the dose in air by the dose in hypoxia giving 1% control cell survival.; type: functional
Outline: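 Suspension cultures of V79 cells gassed continuously with pure air or nitrogen (30 min pre-gassing, then 2 h exposure), two flasks per dose, DMSO and nitracrine 0.06 μM controls. Clonogenic survival from plating efficiency relative to control after 7-day colony growth; ratio = air dose over hypoxic dose each giving 1% control survival, from dose-response curves.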

V79 = assay: Concentration giving 1% of control V79 cells survival in hypoxia; type: functional, Cricetulus griseus
Outline: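 V79 Chinese hamster lung fibroblasts, trypsinized from exponential monolayers into suspension (2 × 10^4 cells/mL, EMEM + 10% FBS + 10 mM HEPES), gassed with nitrogen 30 min before and throughout 2 h drug exposure; duplicate flasks per dose. Cells replated, colonies (>64 cells) counted after 7 days at 37 °C; dose-response curve gives micromolar dose for 1% of control survival.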

Row | Structure (SMILES) | HCR [1] | Potency (V79)
1 | N#Cc1c(N)[n+]([O-])c2ccc(Cl)cc2[n+]1[O-] | 150 | 9000 nM
2 | N#Cc1c(NCCCN2CCOCC2)[n+]([O-])c2cc(Cl)ccc2[n+]1[O-] | >125 | 800 nM
3 | CCN(CC)CCNc1c(C#N)[n+]([O-])c2ccccc2[n+]1[O-] | 120 | 900 nM
4 | COc1ccc2c(c1)[n+]([O-])c(C#N)c(NCCCN(C)C)[n+]2[O-] | 200 | 2000 nM
5 | CN(CCCNc1c(C#N)[n+]([O-])c2cc(Cl)ccc2[n+]1[O-])CCCNc1c(C#N)[n+]([O-])c2cc(Cl)ccc2[n+]1[O-] | 10 | 700 nM
6 | N#Cc1c(NCCCn2ccnc2)[n+]([O-])c2ccc(Cl)cc2[n+]1[O-] | >50 | 2000 nM
7 | N#Cc1c[n+]([O-])c2ccccc2[n+]1[O-] | >100 | 5000 nM
8 | Cc1ccc2c(c1)[n+]([O-])c(C#N)c(NCCCN(C)C)[n+]2[O-] | 300 | 1000 nM
9 | CN(C)CCCNc1c(C#N)[n+]([O-])c2cc(F)ccc2[n+]1[O-] | 170 | 600 nM
10 | CN(C)CCCNc1c(C#N)[n+]([O-])c2cc(Cl)ccc2[n+]1[O-] | 250 | 400 nM
11 | N#Cc1c[n+]([O-])c2ccc(Cl)cc2[n+]1[O-] | 30 | 3000 nM
12 | Cc1c(C#N)[n+]([O-])c2ccccc2[n+]1[O-] | 15 | 10000 nM
13 | N#Cc1c[n+]([O-])c2ccc(F)cc2[n+]1[O-] | >50 | 2000 nM
14 | N#Cc1c(N)[n+]([O-])c2ccc(-c3ccc([N+](=O)[O-])cc3)cc2[n+]1[O-] | 15 | 4000 nM
15 | N#Cc1c[n+]([O-])c2cc(F)c(F)cc2[n+]1[O-] | 5 | 300 nM
16 | CN(C)CCCNc1c(C#N)[n+]([O-])c2ccccc2[n+]1[O-] | 300 | 1000 nM
17 | COc1cc2c(cc1Cl)[n+]([O-])cc(C#N)[n+]2[O-] | >50 | 400 nM
18 | COc1ccc2c(c1)[n+]([O-])c(C#N)c[n+]2[O-] | >200 | 5000 nM
19 | CCN(CC)CCNc1c(C#N)[n+]([O-])c2cc(Cl)ccc2[n+]1[O-] | 40 | 500 nM
20 | CN(C)CCNc1c(C#N)[n+]([O-])c2cc(Cl)ccc2[n+]1[O-] | 100 | 300 nM

Row | Structure (SMILES) | HCR [1] | Potency (V79)
21 | CCN(CC)CCNc1c(C#N)[n+]([O-])c2cc(C)ccc2[n+]1[O-] | 100 | 3000 nM
22 | N#Cc1c[n+]([O-])c2ccc(-c3ccc([N+](=O)[O-])cc3)cc2[n+]1[O-] | 200 | 200 nM
23 | N#Cc1c[n+]([O-])c2ccc(C(F)(F)F)cc2[n+]1[O-] | 80 | 6000 nM
24 | Cc1cc2c(cc1C)[n+]([O-])c(C#N)c[n+]2[O-] | >7 | 14000 nM
25 | N#Cc1c(NCCCN2CCOCC2)[n+]([O-])c2ccc(Cl)cc2[n+]1[O-] | 300 | 2000 nM
26 | N#Cc1c(NCCO)[n+]([O-])c2ccc(Cl)cc2[n+]1[O-] | 75 | 4000 nM
27 | N#Cc1c(N)[n+]([O-])c2cc(F)c(F)cc2[n+]1[O-] | <10 | 1000 nM
28 | N#Cc1c(N)[n+]([O-])c2ccccc2[n+]1[O-] | 80 | 30000 nM
29 | N#Cc1c(N)[n+]([O-])c2ccc(C(F)(F)F)cc2[n+]1[O-] | 75 | 7000 nM
30 | CN(C)CCCNc1c(C#N)[n+]([O-])c2cc(C(F)(F)F)ccc2[n+]1[O-] | 340 | 300 nM
31 | N#Cc1c(N)[n+]([O-])c2ccc(F)cc2[n+]1[O-] | 100 | 15000 nM
32 | COc1ccc2c(c1)[n+]([O-])c(C#N)c(N)[n+]2[O-] | >10 | 30000 nM
33 | CCN(CC)CCNc1c(C#N)[n+]([O-])c2cc(OC)ccc2[n+]1[O-] | 100 | 1000 nM
34 | N#Cc1c[n+]([O-])c2cc(Cl)c(Cl)cc2[n+]1[O-] | 10 | 700 nM
35 | COc1cc2c(cc1Cl)[n+]([O-])c(N)c(C#N)[n+]2[O-] | <10 | 10000 nM
36 | CCN(CC)CCNc1c(C#N)[n+]([O-])c2cc(F)ccc2[n+]1[O-] | 75 | 400 nM
37 | CCN(CC)CCNc1c(C#N)[n+]([O-])c2cc(C(F)(F)F)ccc2[n+]1[O-] | 50 | 600 nM
38 | Cc1ccc2c(c1)[n+]([O-])c(C#N)c[n+]2[O-] | 200 | 6000 nM
39 | N#Cc1c(N)[n+]([O-])c2cc(Cl)c(Cl)cc2[n+]1[O-] | 80 | 1000 nM
40 | Nc1n[n+]([O-])c2ccccc2[n+]1[O-] [TIRAPAZAMINE] | 75 | 30000 nM
